Results as given in ChEMBL document CHEMBL1124685, “Synthesis, DNA-binding properties, and antitumor activity of novel distamycin derivatives” (J Med Chem, 1989).

Experiments:
HEp-2 = test: Tested in vitro for the cytotoxicity as number of viable cells against Hep-2 cell line after 72 hr treatment at conc. of 10E-6; format: functional; conditions: Homo sapiens, HEp-2, 72 h; read-out: ID50 (the source's name)
Summary of the method: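 Cytotoxicity read as number of viable cells. Hep-2 (MEM) received 72-h continuous drug treatment. L1210 and L1210/L-PAM (RPMI 1640) received 4-h treatment followed by 48-h incubation in drug-free medium. Media contained 10% fetal calf serum, glutamine, streptomycin and penicillin, at 37 °C in humidified 5% CO2.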

HeLa = test: Tested in vitro for the dose inhibiting cell proliferation by 50% against HeLa cell line after 24 hr treatment at conc. of 10E-6; format: functional; conditions: Homo sapiens, read-out: ID50 (the source's name)
L1210 [1] = test: Tested in vivo for optimal non-toxic dose against L1210 cell line in CDF1 mice; format: ADME, organism-based; conditions: mouse
Summary of the method: (§1)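 CDF1 mice inoculated intraperitoneally with 10⁵ L1210 or L1210/L-PAM cells per mouse, then treated intraperitoneally after tumor transplant. T/C % = median survival time of treated mice / median survival time of controls × 100. Activity criterion is T/C ≥ 125%. Optimal nontoxic dose (OD) is defined as a dose below LD10.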

L1210/LPAM [2] = test: Tested in vivo for optimal non-toxic dose against L1210/LPAM cell line in CDF1 mice; format: ADME, organism-based; conditions: mouse; summary of the method: as §1
L1210/LPAM [3] = test: Median survival time of treated to the control was determined in L1210/LPAM cell line; format: functional, Mus musculus; summary of the method: as §1
L1210 [4] = test: Median survival time of treated to the control mice with L1210 tumor cells; format: functional, Mus musculus; summary of the method: as §1
L1210 [5] = test: Tested in vitro for the cytotoxicity as number of viable cells against L1210 cell line after 4 hr treatment and 48 hr incubation in drug-free medium at conc. of 10E-6; conditions: Mus musculus, L1210, 4 h treatment, 48 h drug-free incubation; read-out: ID50 (the source's name)
L1210/LPAM [6] = test: Tested in vitro for the cytotoxicity as number of viable cells against L1210/LPAM cell line after 4 hr treatment and 48 hr incubation in drug-free medium at conc. of 10E-6; conditions: Mus musculus, 48 h drug-free incubation, read-out: ID50 (the source's name)
[7] = Tested in vitro for the resistance index ratio (ID50) of L1210/LPAM to L1210 cell line; format: functional
Summary of the method: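 Resistance index = ID50 (L1210/L-PAM) / ID50 (L1210), where ID50 is the dose inhibiting proliferation by 50%. Cells were exposed to drug for 4 h, then incubated 48 h in drug-free medium. Culture was RPMI 1640 with 10% fetal calf serum, glutamine and antibiotics, at 37 °C in 5% CO2.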

L1210 [8] = test: Median survival time of treated to the control was determined in L1210 cell line; format: functional, Mus musculus; summary of the method: as §1

Molecule `Cl.Cn1cc(NC(=O)c2cc(NC(=O)c3cc(NC(=O)c4ccc(N(CCCl)CCCl)cc4)cn3C)cn2C)cc1C(=O)NCCC(=N)N` [TALLIMUSTINE CHLORIDE] has an IC50 (HEp-2) of 0.19 µM, an IC50 (HeLa) of 0.02 µM and an OD (L1210 [1]) of 3.12 mg/kg. The OD (L1210/LPAM [2]) was 3.12 mg/kg, the T/C (L1210/LPAM [3]) was 144% and the T/C (L1210 [4]) was 175%. It also gave an IC50 (L1210 [5]) of 1.22 µM and an IC50 (L1210/LPAM [6]) of 0.36 µM.

With `Cl.Cn1cc(NC(=O)c2cc(NC(=O)c3cc(NC(=O)c4cc(N(CCCl)CCCl)cn4C)cn3C)cn2C)cc1C(=O)NCCC(=N)N` the IC50 (HEp-2) was 0.1 µM, the IC50 (HeLa) was 0.06 µM and the OD (L1210 [1]) was 0.39 mg/kg. The OD (L1210/LPAM [2]) was 0.39 mg/kg, the T/C (L1210/LPAM [3]) was 167% and the T/C (L1210 [4]) was 188%. The Ratio [7] was 0.87, the IC50 (L1210 [5]) was 0.08 µM and the IC50 (L1210/LPAM [6]) was 0.07 µM.

For `Cl.Cn1cc(NC(=O)c2cc(NC(=O)c3cc(NC(=O)c4cc(N(CCCl)CCCl)cs4)cn3C)cn2C)cc1C(=O)NCCC(=N)N`, the IC50 (HEp-2) was 0.09 µM, the IC50 (HeLa) was 0.05 µM and the OD (L1210 [1]) was 1.56 mg/kg. The OD (L1210/LPAM [2]) was 1.56 mg/kg, the T/C (L1210/LPAM [3]) was 111% and the T/C (L1210 [4]) was 132%. It also gave a Ratio [7] of 0.69, an IC50 (L1210 [5]) of 1.93 µM and an IC50 (L1210/LPAM [6]) of 1.32 µM.

For `Cl.Cn1cc(NC(=O)c2cc(NC(=O)c3cc(N(CCCl)CCCl)cn3C)cn2C)cc1C(=O)NCCC(=N)N`, the IC50 (HEp-2) was 1.22 µM, the IC50 (HeLa) was 1.95 µM and the OD (L1210 [1]) was 1.56 M. It also gave an OD (L1210/LPAM [2]) of 1.56 mg/kg, a T/C (L1210/LPAM [3]) of 122% and a T/C (L1210 [4]) of 138%. The Ratio [7] was 1.3, the IC50 (L1210 [5]) was 3.53 µM and the IC50 (L1210/LPAM [6]) was 4.56 µM.

With `Cn1cc(NC(=O)c2cc(NC(=O)c3cc(NC=O)cn3C)cn2C)cc1C(=O)NCCC(=N)N` [STALLIMYCIN] the IC50 (HEp-2) was 97 µM, the IC50 (HeLa) was 48 µM and the OD (L1210 [1]) was 200 mg/kg. The OD (L1210/LPAM [2]) was 200 mg/kg, the T/C (L1210/LPAM [3]) was 106% and the T/C (L1210 [4]) was 113%. For the same molecule, the Ratio [7] was 0.7, the IC50 (L1210 [5]) was 488 µM and the IC50 (L1210/LPAM [6]) was 343 µM.

With `N[C@@H](Cc1ccc(N(CCCl)CCCl)cc1)C(=O)O` [MELPHALAN] the IC50 (HEp-2) was 0.98 µM, the IC50 (HeLa) was 1.77 µM and the OD (L1210 [1]) was 10 mg/kg. The OD (L1210/LPAM [2]) was 10 mg/kg, the T/C (L1210/LPAM [3]) was 104% and the T/C (L1210 [8]) was 192%. The Ratio [7] was 7.7, the IC50 (L1210 [5]) was 1.7 µM and the IC50 (L1210/LPAM [6]) was 13.1 µM.
